High-throughput results deposited in PubChem BioAssay by Broad Institute.
Rce1 inhib – yeast Rce1p protease inhibitors, primary screen, biochemical, fluorescence, cell-free homogeneous | CAAX prenyl protease 2 (Saccharomyces cerevisiae (strain ATCC 204508 / S288c)), Q03530 | yeast membranes, quenched prenylated peptide cleavage fluorescence | calls only | 0.27% of 290,000 active | AID 2563, 2010;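 active = fall in fluorescence gain of 50% or more versus controls, with final raw signal at or below 3038400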
AI-2 QS modul – Vibrio harveyi AI-2 quorum sensing modulators, primary screen, JMH597 strain, luminescence/OD600 ratio; Vibrio harveyi JMH597 AI-2 luminescence/OD600 ratio, 9 h; active compounds read low; strain lacks LuxN and CqsS sensors; 0 = neutral-control median; activity change, % at 7.5 µM; 0.4% of 300,000 active; AID 2094, 2009; in the data active = activity change below about -75%, passing the limit was not always enough;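 note: luminescence divided by OD600 gain over 9 h not by final OD600 alone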
STK33 kinase inh – inhibitors of purified STK33 kinase, primary screen, biochemical, ADP-Glo luminescence, homogeneous, cell-free | Serine/threonine-protein kinase 33 (Homo sapiens), Q9BYT3 | MBP phosphorylation | inhibition, % at 10 µM | 0.073% of 320,000 active;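 active = inhibition at or above 25%, using the most active replicate where run in duplicate; inactive = inhibition below 25%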
Target sequence (Q9BYT3 whole entry, looked up): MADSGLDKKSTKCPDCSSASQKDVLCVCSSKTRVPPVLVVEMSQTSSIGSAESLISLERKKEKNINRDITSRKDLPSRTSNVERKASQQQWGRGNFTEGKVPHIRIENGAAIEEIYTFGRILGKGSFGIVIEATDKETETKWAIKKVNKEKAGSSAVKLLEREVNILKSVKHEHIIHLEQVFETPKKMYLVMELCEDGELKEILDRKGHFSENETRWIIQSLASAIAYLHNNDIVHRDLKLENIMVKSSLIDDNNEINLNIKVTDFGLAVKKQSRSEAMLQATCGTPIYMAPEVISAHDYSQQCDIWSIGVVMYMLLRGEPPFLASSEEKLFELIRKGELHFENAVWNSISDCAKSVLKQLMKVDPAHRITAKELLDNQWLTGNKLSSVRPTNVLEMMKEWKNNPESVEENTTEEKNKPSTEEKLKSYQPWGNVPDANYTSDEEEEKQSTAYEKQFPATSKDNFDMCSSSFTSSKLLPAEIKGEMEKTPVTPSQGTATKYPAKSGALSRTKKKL
GSK3A inh – blockers of GSK3A enzyme activity – biochemical, luminescence, cell-free homogeneous, HTS, primary screen; Glycogen synthase kinase-3 alpha (Homo sapiens), P49840; GSK-3 alpha kinase, ADP-Glo luminescence, 60 min; inhibition, % at 10 µM; 0.1% of 320,000 active; AID 2650, 2010;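 active = more than half of replicates show inhibition above 20%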;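 note: GST-tagged GSK-3 alpha with peptide substrate and 25 µM ATP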
Dyrk1A ADPGlo – rat Dyrk1A kinase inhibitors, primary screen, biochemical, single point, plate reader | inhibition, % at 12.5 µM | ADP-Glo luminescence, NFATc1 peptide | 0.43% of 310,000 active; in the data active = inhibition above about 50%
GSK3B inh – human GSK3beta kinase inhibitors, primary screen, biochemical, cell-free homogeneous, HTS. Glycogen synthase kinase-3 beta (Homo sapiens), P49841. GST-GSK3beta kinase, ADP-Glo luminescence, 60 min; active compounds read low. activity score (negative = inhibition), % at 10 µM. 0.038% of 300,000 active. AID 2097, 2009;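 active = more than half of replicate wells score below -50%, meaning over 50% inhibition versus plate controls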
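Test system: GST-fused GSK3beta enzyme, cell-free | Quantity: 1.6 ng GST-GSK3beta enzyme per well | Reagent: 25 µM ATP with peptide substrate | Schedule: 60 min enzyme reaction, room temperature | Signal: Luminescent ADP-Glo measurement of ADP formed | Read-out basis: Score relative to plate controls | Control set: DMSO and 20 µM GW8510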
Dyrk1A artifact – ADP-Glo luciferase interference without Dyrk1A, dose response, artefact control for Dyrk1A inhibitor project, biochemical, luminescence, cherry-pick, set 02 | shares compounds with Dyrk1A ADPGlo | ADP-Glo luciferase artifact assay, no Dyrk1A | AC50, µM (series often up to 12 µM) | 1,300 tested, under 10 active;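 active = fitted half-maximal dose AC50 no more than ten times the top valid tested dose, with luminescence dropping as dose rises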
Hits are given with their value. Sampled rows, rich in hits. Any-hit rate of the full collection: about 0.99%.

How did O=C(OCc1cc(Cl)ccc1OC(F)F)c1cncc(Br)c1 do in these assays?
Rce1 inhib: inactive; AI-2 QS modul: inactive; STK33 kinase inh: inactive; GSK3A inh: inactive; Dyrk1A ADPGlo: inactive; GSK3B inh: inactive

Results for Oc1[nH]c2ccc(Br)cc2c1N=NC(=S)N1CCOCC1 ?
Rce1 inhib: inactive; AI-2 QS modul: inactive; STK33 kinase inh: inactive; GSK3A inh: inactive; Dyrk1A ADPGlo: 63; GSK3B inh: inactive; Dyrk1A artifact: inactive

What do the screens show for `CCc1cc(=O)oc2cc(C)cc(OCC(=O)N3CCC(C(=O)NC(C)C)(c4ccccc4)CC3)c12`?
Rce1 inhib: inactive; AI-2 QS modul: inactive; STK33 kinase inh: inactive; GSK3A inh: inactive; Dyrk1A ADPGlo: inactive; GSK3B inh: inactive

Results for CC(=O)Nc1ccc(Cc2nc3c([nH]2)c(=O)n(C)c(=O)n3C)cc1 ?
Rce1 inhib: inactive; AI-2 QS modul: inactive; STK33 kinase inh: inactive; GSK3A inh: inactive; GSK3B inh: inactive

Results for O=C(Nc1ccc2cn[nH]c2c1)c1ccccc1F ?
Rce1 inhib: inactive; AI-2 QS modul: inactive; STK33 kinase inh: inactive; GSK3A inh: inactive; Dyrk1A ADPGlo: 54; GSK3B inh: inactive; Dyrk1A artifact: inactive

How did N=C(N)c1ccc(N=Nc2c(O)ccc3c2[nH]c2ccccc23)cc1 do in these assays?
Dyrk1A ADPGlo: 78; Dyrk1A artifact: inactive

What do the screens show for `CCc1nc(SCC(=O)NC2CC2)c2c(C)c(C)sc2n1`?
Rce1 inhib: inactive; AI-2 QS modul: inactive; STK33 kinase inh: inactive; GSK3A inh: inactive; Dyrk1A ADPGlo: inactive; GSK3B inh: inactive

Results for CC(C)Oc1ccc(C(CC(=O)NCc2ccco2)c2ccccc2)cc1 (stereo not drawn) ?
Rce1 inhib: inactive; AI-2 QS modul: inactive; STK33 kinase inh: inactive; GSK3A inh: inactive; Dyrk1A ADPGlo: 55; GSK3B inh: inactive; Dyrk1A artifact: inactive

How did Cc1nc(NC(=O)c2ccccc2)sc1-c1csc(N)n1 do in these assays?
Rce1 inhib: inactive; AI-2 QS modul: inactive; STK33 kinase inh: inactive; GSK3A inh: inactive; Dyrk1A ADPGlo: 60; GSK3B inh: inactive; Dyrk1A artifact: inactive

Results for C=C1/C=C(\C)C(C)(O)CC(O)CC(=O)C(O)C(O)C(C)CC(C)OC(=O)/C(C)=C/CC/C=C/C(OC)C(O)CC(C)C1 (stereo not drawn) ?
STK33 kinase inh: inactive; GSK3A inh: inactive; Dyrk1A ADPGlo: inactive

Results for c1ccc2c(-c3nnc(SCc4cn5ccccc5n4)o3)c[nH]c2c1 ?
Rce1 inhib: inactive; AI-2 QS modul: inactive; STK33 kinase inh: inactive; GSK3A inh: inactive; Dyrk1A ADPGlo: inactive; GSK3B inh: inactive

How did O=C(COC(=O)c1cccs1)c1ccc2ccccc2c1 do in these assays?
Rce1 inhib: inactive; AI-2 QS modul: inactive; STK33 kinase inh: inactive; GSK3A inh: inactive; Dyrk1A ADPGlo: 51; GSK3B inh: inactive; Dyrk1A artifact: inactive

What do the screens show for `COC(=O)c1c(NC(=O)Cc2ccccc2)sc2c1CCN(C(C)C)C2`?
Rce1 inhib: inactive; AI-2 QS modul: inactive; STK33 kinase inh: inactive; GSK3A inh: inactive; Dyrk1A ADPGlo: inactive; GSK3B inh: inactive

How did O=C(CSc1nc(-c2ccco2)cc(C(F)(F)F)n1)NCCCn1ccnc1 do in these assays?
Rce1 inhib: inactive; AI-2 QS modul: inactive; STK33 kinase inh: inactive; GSK3A inh: inactive; Dyrk1A ADPGlo: 58; GSK3B inh: inactive; Dyrk1A artifact: inactive

Results for Cc1cc(CNC(=O)C2(C(F)(F)F)C/C(=C\Cc3ccccc3)CCCO2)nn1C (stereo not drawn) ?
Rce1 inhib: inactive; AI-2 QS modul: inactive; STK33 kinase inh: inactive; GSK3A inh: inactive; Dyrk1A ADPGlo: inactive; GSK3B inh: inactive

How did COc1ccc(C(C)(C)C)cc1NC(=O)CCCN1C(=O)NC(C)(C)C1=O do in these assays?
STK33 kinase inh: inactive; GSK3A inh: inactive; Dyrk1A ADPGlo: inactive

What do the screens show for `CCOc1ccccc1NC(=O)C1CCN(c2nc(-c3ccc(OC)cc3)no2)CC1`?
Rce1 inhib: inactive; AI-2 QS modul: inactive; STK33 kinase inh: inactive; GSK3A inh: inactive; Dyrk1A ADPGlo: inactive; GSK3B inh: inactive

What do the screens show for `COc1ccc(Cc2nc(-c3ccncc3)no2)cc1`?
Rce1 inhib: inactive; AI-2 QS modul: inactive; STK33 kinase inh: inactive; GSK3A inh: inactive; Dyrk1A ADPGlo: inactive; GSK3B inh: inactive

Results for C=CCN1C(=O)c2ccccc2Sc2ccc(C(=O)NCC(OC)OC)cc21 ?
Rce1 inhib: inactive; AI-2 QS modul: inactive; STK33 kinase inh: inactive; GSK3A inh: inactive; Dyrk1A ADPGlo: inactive; GSK3B inh: inactive

How did COc1ccc(S(=O)(=O)N2CCN(C(=O)c3cc4c(s3)CCC4)CC2)cc1 do in these assays?
STK33 kinase inh: inactive; GSK3A inh: inactive

What do the screens show for `COCCCn1c(SCC(=O)NC2CCCCC2)nnc1-c1ccncc1`?
Rce1 inhib: inactive; AI-2 QS modul: inactive; STK33 kinase inh: inactive; GSK3A inh: inactive; Dyrk1A ADPGlo: 51; GSK3B inh: inactive; Dyrk1A artifact: inactive

What do the screens show for `Nc1cc2c([N+](=O)[O-])cccc2o1`?
Rce1 inhib: inactive; AI-2 QS modul: inactive; STK33 kinase inh: inactive; GSK3A inh: inactive; Dyrk1A ADPGlo: 60; GSK3B inh: inactive; Dyrk1A artifact: inactive

How did CCOC(=O)CCNC(=O)N1CCCC(N2CCN(c3ccc(OC)cc3)CC2)C1 (stereo not drawn) do in these assays?
Rce1 inhib: inactive; AI-2 QS modul: inactive; STK33 kinase inh: inactive; GSK3A inh: inactive; Dyrk1A ADPGlo: inactive; GSK3B inh: inactive

What do the screens show for `COc1ccc(C=O)c(OCc2cn(CC(=O)c3ccc(O)cc3)nn2)c1`?
Dyrk1A ADPGlo: inactive

Results for Oc1ccc(/C=N/Nc2ccc(C(F)(F)F)cn2)c(O)c1 ?
Rce1 inhib: inactive; AI-2 QS modul: inactive; STK33 kinase inh: inactive; GSK3A inh: inactive; Dyrk1A ADPGlo: 61; GSK3B inh: inactive; Dyrk1A artifact: inactive

Results for Cn1c(CN2CCCC2)c(C#N)c2ccccc21 ?
Rce1 inhib: inactive; AI-2 QS modul: inactive; STK33 kinase inh: inactive; GSK3A inh: inactive; Dyrk1A ADPGlo: inactive; GSK3B inh: inactive

How did O=[N+]([O-])c1ccc(O)c(/C=N/n2c(-c3ccccc3)n[nH]c2=S)c1 do in these assays?
Rce1 inhib: inactive; AI-2 QS modul: inactive; STK33 kinase inh: inactive; GSK3A inh: inactive; Dyrk1A ADPGlo: 57; GSK3B inh: inactive; Dyrk1A artifact: inactive
